Laboratory results: ChEMBL document CHEMBL1124029, “Novel DNA groove binding alkylators: design, synthesis, and biological evaluation” (1988)

What was measured:
Coxsackievirus B4 [1] = assay: Minimum inhibitory concentration required to reduce virus induced cytopathogenicity by 50% against Coxsackie type B4 virus in HeLa cell cultures; format: functional; settings: Enterovirus B
Coxsackievirus B4 [2] = assay: Minimum inhibitory concentration required to reduce virus induced cytopathogenicity by 50% against Coxsackie type B4 virus in Vero B cell cultures; format: functional; settings: Enterovirus B
FM3A = assay: Inhibition of proliferation of Murine mammary carcinoma (FM3A) cells was measured; format: functional; settings: Mus musculus, read-out: ID50 (the source's name)
Human alphaherpesvirus 2 = assay: Minimum inhibitory concentration required to reduce virus induced cytopathogenicity by 50% against herpes simplex-2 virus in rabbit primary kidney cell cultures; format: functional
Human alphaherpesvirus 1 = assay: Minimum inhibitory concentration required to reduce virus induced cytopathogenicity by 50% against herpes simplex-1 virus in rabbit primary kidney cell cultures; format: functional
L1210 [3] = assay: Inhibition of proliferation of Murine Leukemia (L1210) cells was measured; format: functional; settings: Mus musculus, read-out: ID50 (the source's name)
MOLT-4F = assay: Inhibition of proliferation of Human T Lymphoblast (Molt/4F) cells was measured; format: functional; settings: read-out: ID50 (the source's name)
P388 = assay: Percent inhibition of proliferation of Murine Leukemia (P388) cells was measured; format: functional, Mus musculus; design: concentration or dose not given beside the values
Outline: (§1)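 Mouse leukemia L1210 cells were grown in McCoy's 5A medium and P388D1 cells in Fischer's medium, each with 10% fetal calf serum. Compounds were dissolved in water, or sonicated and given as a suspension if poorly soluble. Cells were seeded at 1×10^5 per well and grown 72 h at 37 °C in 5% CO2. Viability was read by MTT formazan optical density at 570 nm (reference 630 nm).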

[4] = Minimum inhibitory concentration required to reduce virus induced cytopathogenicity by 50% against para influenza virus in WI-38 cell cultures; format: functional
Poliovirus 1 = assay: Minimum inhibitory concentration required to reduce virus induced cytopathogenicity by 50% against polio type 1 virus in HeLa cell cultures; format: functional; settings: Enterovirus C
[5] = test system: Mammalian orthoreovirus 1; assay: Minimum inhibitory concentration required to reduce virus induced cytopathogenicity by 50% against Reo-1 virus in WI-38 cell cultures; format: functional
Human rhinovirus 1A = assay: Minimum inhibitory concentration required to reduce virus induced cytopathogenicity by 50% against rhino-1A virus in WI-38 cell cultures; format: functional
rhinovirus A9 = assay: Minimum inhibitory concentration required to reduce virus induced cytopathogenicity by 50% against rhino-9 virus in WI-38 cell cultures; format: functional; settings: Rhinovirus A
Semliki Forest virus = assay: Minimum inhibitory concentration required to reduce virus induced forest virus in Vero B cell cultures; format: functional
Sindbis virus = assay: Minimum inhibitory concentration required to reduce virus induced cytopathogenicity by 50% against sindbis virus in Vero B cell cultures; format: functional
[6] = test system: Vesicular stomatitis virus; assay: Minimum inhibitory concentration required to reduce virus induced cytopathogenicity by 50% against Vesicular stomatitis virus in HeLa cell cultures; format: functional
[7] = (§2) Minimum cytotoxic concentration required to cause a microscopically detectable alteration of normal cell morphology; format: functional
[8] = as §2; format: functional; remark: listed apart in the source
Raji = assay: Inhibition of proliferation of Human B Lymphoblast (Raji) cells was measured; format: functional; settings: read-out: ID50 (the source's name)
L1210 [9] = assay: Percent inhibition of proliferation of Murine Leukemia (L1210) cells was measured; format: functional, Mus musculus; design: concentration or dose not given beside the values; outline: as §1
NAMALVA = assay: Inhibition of proliferation of Human B Lymphoblast (Namalva) cells was measured; format: functional; settings: read-out: ID50 (the source's name)
Hepatoma cell line = assay: Inhibition of proliferation of Human hepatoma cells was measured; format: functional; settings: read-out: ID50 (the source's name)

| SMILES | MIC (Coxsackievirus B4 [1]) | MIC (Coxsackievirus B4 [2]) | IC50 (FM3A) | MIC (Human alphaherpesvirus 2) | MIC (Human alphaherpesvirus 1) | IC50 (L1210 [3]) | IC50 (MOLT-4F) | Inhibition (P388) | MIC [4] | MIC (Poliovirus 1) | MIC [5] | MIC (Human rhinovirus 1A) | MIC (rhinovirus A9) | MIC (Semliki Forest virus) | MIC (Sindbis virus) | MIC [6] | MCC [7] | MCC [8] | IC50 (Raji) | Inhibition (L1210 [9]) | other results |
| --- | --- | --- | --- | --- | --- | --- | --- | --- | --- | --- | --- | --- | --- | --- | --- | --- | --- | --- | --- | --- | --- |
| Cl.Cn1cc(NC(=O)c2cc(NC(=O)C(Cl)(Cl)Cl)cn2C)cc1C(=O)NCCC(=N)N | > 40 µg/mL | > 100 µg/mL | > 100 µg/mL | > 100 µg/mL | > 100 µg/mL | 30.5 µg/mL | 84.3 µg/mL | 55% | > 100 µg/mL | > 40 µg/mL | > 40 µg/mL | > 40 µg/mL | > 40 µg/mL | > 100 µg/mL | > 100 µg/mL | > 40 µg/mL | > 100 µg/mL | > 200 µg/mL | 68.7 µg/mL | 28% | – |
| Cl.Cn1cc(NC(=O)c2cc(NC(=O)CCl)cn2C)cc1C(=O)NCCC(=N)N | > 100 µg/mL | > 100 µg/mL | 13.3 µg/mL | 70 µg/mL | 70 µg/mL | 8.7 µg/mL | 28.7 µg/mL | 38% | > 100 µg/mL | > 100 µg/mL | > 100 µg/mL | – | – | > 100 µg/mL | > 100 µg/mL | > 200 µg/mL | ≥ 100 µg/mL | – | 3.09 µg/mL | 29% | IC50 (NAMALVA): 5.3 µg/mL; IC50 (Hepatoma cell line): 3.63 µg/mL |
| Cl.Cn1cc(NC(=O)c2cc(NC(=O)CF)cn2C)cc1C(=O)NCCC(=N)N | – | > 200 µg/mL | ≥ 100 µg/mL | 100 µg/mL | 150 µg/mL | 40.3 µg/mL | 32.3 µg/mL | 0% | > 40 µg/mL | – | > 100 µg/mL | > 200 µg/mL | > 200 µg/mL | > 200 µg/mL | > 200 µg/mL | 100 µg/mL | > 200 µg/mL | > 100 µg/mL | 33.1 µg/mL | 0% | IC50 (NAMALVA): 32.3 µg/mL |
| Cl.Cn1cc(NC(=O)c2cc(NC(=O)CCCCl)cn2C)cc1C(=O)NCCC(=N)N | – | – | 74.1 µg/mL | 150 µg/mL | 300 µg/mL | > 100 µg/mL | > 100 µg/mL | 0% | – | – | – | – | – | – | – | > 400 µg/mL | > 200 µg/mL | > 200 µg/mL | > 100 µg/mL | 0% | – |
